In ChEMBL document CHEMBL3046748, “Antifeedant effects of the limonoids from Entandrophragma candolei (Meliaceae) on the gram pod borer, Helicoverpa armigera (Lepidoptera: Noctuidae)” (J Agric Food Chem, 2003):
Values after ≈ are worked out from the molar mass of the structure shown. Active and inactive are the calls of the source. No cut-off for these calls is given here.

Assays:
Helicoverpa armigera [1] = assay: Antifeedant activity against Helicoverpa armigera fed on compound-treated artificial diet assessed as growth inhibition at 50 to 100 ppm after 3 days relative to control; type: functional
Helicoverpa armigera [2] = assay: Antifeedant activity against Helicoverpa armigera fed on compound-treated artificial diet assessed as inhibition of consumption at 100 ppm after 3 days relative to control; type: functional; settings: 72 h
Helicoverpa armigera [3] = assay: Antifeedant activity against third-instar larva of Helicoverpa armigera assessed as growth inhibition after 7 days by dietary assay; type: functional, organism-based
Helicoverpa armigera [4] = assay: Antifeedant activity against neonate larva of Helicoverpa armigera assessed as growth inhibition after 7 days by dietary assay; type: functional, organism-based; settings: for EC95: Helicoverpa armigera, feed or water, 168 h
Method in brief: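 Two 24-h-old neonates were placed per cup on 1 g fresh-weight treated artificial diet. Cups were held in a tray lined with moist filter paper at 27±2 °C under 16:8 LD. Growth was taken from larval weight after 7 d as % of control, with mortality recorded. Forty larvae were used per concentration. EC50 was obtained by regression analysis.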

Helicoverpa armigera [5] = assay: Antifeedant activity against third-instar larva of Helicoverpa armigera assessed as decrease in food consumption at 2 to 10 ug/larva applied topically measured after 7 days relative to control; type: functional, organism-based
Method in brief: (§1)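 Larvae were dosed topically at 2-10 µg/larva in 0.5 µL acetone on the dorsal terga, with acetone-only controls. They were then fed untreated artificial diet, and diet consumption and weight gain were compared with controls over 7 d.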

Helicoverpa armigera [6] = assay: Antifeedant activity against fourth-instar larva of Helicoverpa armigera assessed as efficiency of conversion of ingested food at 10 ppm applied topically measured after 3 days (reference value: 20.3 +/- 2.7%); type: functional, Instar larval stage
Helicoverpa armigera [7] = assay: Antifeedant activity against fourth-instar larva of Helicoverpa armigera assessed as efficiency of conversion of ingested food at 5 ppm applied topically measured after 3 days (reference value: 20.3 +/- 2.7%); type: functional, Instar larval stage
Helicoverpa armigera [8] = assay: Antifeedant activity against fourth-instar larva of Helicoverpa armigera assessed as relative consumption rate ratio per unit weight per day at 10 ppm applied topically measured after 3 days (reference value: 3.85 +/- 0.9); type: functional
Helicoverpa armigera [9] = assay: Antifeedant activity against fourth-instar larva of Helicoverpa armigera assessed as relative consumption rate ratio per unit weight per day at 5 ppm applied topically measured after 3 days (reference value: 3.85 +/- 0.9); type: functional
Helicoverpa armigera [10] = assay: Antifeedant activity against fourth-instar larva of Helicoverpa armigera assessed as relative growth rate ratio per unit weight per day at 10 ppm applied topically measured after 3 days (reference value: 0.8 +/- 0.03); type: functional
Helicoverpa armigera [11] = assay: Antifeedant activity against fourth-instar larva of Helicoverpa armigera assessed as relative growth rate ratio per unit weight per day at 5 ppm applied topically measured after 3 days (reference value: 0.8 +/- 0.03); type: functional
Helicoverpa armigera [12] = assay: Antifeedant activity against fourth-instar larva of Helicoverpa armigera fed on compound treated artificial diet assessed as efficiency of conversion of ingested food at 100 ppm after 3 days (reference value: 20.3 +/- 2.7%); type: functional, Instar larval stage
Helicoverpa armigera [13] = assay: Antifeedant activity against fourth-instar larva of Helicoverpa armigera fed on compound treated artificial diet assessed as efficiency of conversion of ingested food at 50 ppm after 3 days (reference value: 20.3 +/- 2.7%); type: functional, Instar larval stage
Helicoverpa armigera [14] = assay: Antifeedant activity against fourth-instar larva of Helicoverpa armigera fed on compound treated artificial diet assessed as relative consumption rate ratio per unit weight per day at 100 ppm after 3 days (reference value: 3.85 +/- 0.9); type: functional
Helicoverpa armigera [15] = assay: Antifeedant activity against fourth-instar larva of Helicoverpa armigera fed on compound treated artificial diet assessed as relative consumption rate ratio per unit weight per day at 50 ppm after 3 days (reference value: 3.85 +/- 0.9); type: functional
Helicoverpa armigera [16] = assay: Antifeedant activity against fourth-instar larva of Helicoverpa armigera fed on compound treated artificial diet assessed as relative growth rate ratio per unit weight per day at 100 ppm after 3 days (reference value: 0.8 +/- 0.03); type: functional
Helicoverpa armigera [17] = assay: Antifeedant activity against fourth-instar larva of Helicoverpa armigera fed on compound treated artificial diet assessed as relative growth rate ratio per unit weight per day at 50 ppm after 3 days (reference value: 0.8 +/- 0.03); type: functional
Helicoverpa armigera [18] = assay: Antifeedant activity against pre-starved third-instar larva of Helicoverpa armigera after 6 hr by choice feeding assay; type: functional
Method in brief: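 H. armigera from lab culture on artificial diet, 27±1 °C, 16:8 LD. Single 2–10-h-old third instar, starved 4 h, in 9-cm Petri dish. Two preweighed diet cubes with compound (25–100 ppm) alternated with two control cubes. Consumption per cube measured after 6 h. 10 replicates per concentration. Deterrence index = (C − T)/(C + T) × 100.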

Helicoverpa armigera [19] = assay: Antifeedant activity against pre-starved third-instar larva of Helicoverpa armigera assessed as decrease in feeding after 6 hr by choice feeding assay relative to control; type: functional, organism-based
Method in brief: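 Diet choice test in 9-cm Petri dishes: two preweighed cubes of diet with compound (25-100 ppm) alternated with two control cubes. A single 2- to 10-h-old third instar, pre-starved 4 h, was placed centrally. Consumption of each cube was weighed after 6 h, with 10 replicates per concentration. Deterrence index = (C − T)/(C + T) × 100.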

Helicoverpa armigera [20] = assay: Antifeedant activity against third-instar larva of Helicoverpa armigera assessed as decrease in weight gain at 2 to 10 ug/larva applied topically measured after 7 days relative to control; type: functional, organism-based; method in brief: as §1
Helicoverpa armigera [21] = assay: Antifeedant activity against neonate larva of Helicoverpa armigera assessed as decrease in consumption of diet after 7 days by dietary assay; type: functional

Row | SMILES | growth inhibition (GI) (Helicoverpa armigera [1]) | inhibition at 100 ppm (Helicoverpa armigera [2]) | EC50 (Helicoverpa armigera [3]) | EC50 (Helicoverpa armigera [4]) | EC95 (Helicoverpa armigera [4]) | Activity (Helicoverpa armigera [5]) | Activity (Helicoverpa armigera [6]) | Activity (Helicoverpa armigera [7]) | Ratio (Helicoverpa armigera [8]) | Ratio (Helicoverpa armigera [9]) | Ratio (Helicoverpa armigera [10]) | Ratio (Helicoverpa armigera [11]) | Activity (Helicoverpa armigera [12]) | Activity (Helicoverpa armigera [13]) | Ratio (Helicoverpa armigera [14]) | Ratio (Helicoverpa armigera [15]) | Ratio (Helicoverpa armigera [16]) | Ratio (Helicoverpa armigera [17]) | Activity (Helicoverpa armigera [19]) | Activity (Helicoverpa armigera [20]) | also measured
1 | C/C=C(\C)C(=O)O[C@H]1C[C@@H](OC(C)=O)[C@@]2(C(=O)OC)CO[C@H]3[C@@H](O)[C@@](C)([C@]45O[C@@]4(C)[C@@H]4C[C@H]5O[C@@H]5OC=C[C@@]54O)[C@H]4[C@]1(CO[C@]4(O)C(=O)OC)[C@@H]32 [AZADIRACHTIN A] | ≤ 75% | ≤ 76% | 0.4 ppm | 0.26 ppm | 1.46 µg/mL (≈ 2.03 µM) |  |  |  |  |  |  |  |  |  |  |  |  |  |  |  | 
2 | C=C1[C@@H]([C@@]2(C)[C@@H](OC(C)=O)CC(=O)O[C@](C)(COC(C)=O)[C@@H]2C(=O)OC)[C@@H](OC=O)[C@H](OC(=O)[C@H](O)[C@H](C)CC)[C@@]2(C)[C@H](c3ccoc3)CC(=O)[C@]12O [PRIEURIANIN] | 60% | 57.7% | 92.2 ppm | 18.8 ppm | 169 µg/mL (≈ 226 µM) | inactive | 21.6% | 22.1% | 3.79 | 3.74 | 0.82 | 0.83 | 19.8% | 20% | 1.63 | 2.04 | 0.32 | 0.41 | Active | inactive | DI50 (Helicoverpa armigera [18]): 91.4 ppm
3 | C=C1[C@@H]([C@@]2(C)[C@@H](OC(C)=O)CC(=O)O[C@](C)(COC(C)=O)[C@@H]2CC(=O)OC)[C@@H](OC=O)[C@H](OC(=O)[C@H](O)[C@H](C)CC)[C@]2(C)[C@@H](c3ccoc3)C[C@H]3O[C@]132 | 60% | 69.1% | 55.7 ppm | 3.2 ppm | 30.6 µg/mL (≈ 41 µM) | inactive | 25.9% | 25.2% | 3.36 | 3.48 | 0.87 | 0.88 | 26.4% | 26.2% | 1.06 | 1.38 | 0.28 | 0.36 | Active | inactive | Activity (Helicoverpa armigera [21]): Dose-dependent effect; Activity (Helicoverpa armigera [21]; record 2): 50.2%
4 | C=C1[C@@H]([C@@]2(C)[C@@H](OC(C)=O)CC(=O)O[C@](C)(COC(C)=O)[C@@H]2CC(=O)OC)[C@@H](OC=O)[C@H](OC(=O)[C@H](OC(C)=O)[C@H](C)CC)[C@]2(C)[C@@H](c3ccoc3)C[C@H]3O[C@]132 | 60% | 72.8% | 45.7 ppm | 2.6 ppm | 30.8 µg/mL (≈ 39 µM) | inactive | 21.3% | 22.1% | 3.78 | 3.74 | 0.8 | 0.85 | 19% | 20.1% | 1.08 | 1.74 | 0.2 | 0.35 | Active | inactive | DI50 (Helicoverpa armigera [18]): 48.3 ppm; Activity (Helicoverpa armigera [21]): Dose-dependent effect; Activity (Helicoverpa armigera [21]; record 2): 50.2%
